Here are results for 20 compounds from ChEMBL document CHEMBL1148547, “The structure-activity relationships of mansonone F, a potent anti-MRSA sesquiterpenoid quinone: SAR studies on the C6 and C9 analogs” (2006).

In general, MIC50 refers to an inhibitory concentration at the 50% level, which refers to growth in some studies and to a panel of isolates in others. As a reminder, the MIC90 is an inhibitory concentration at the 90% level, which refers to growth in some studies and to a panel of isolates in others. A lower MIC90 goes with greater potency. As a reminder, the MIC is the smallest concentration in the dilution series that meets the test's criterion for growth inhibition. Low readings indicate greater potency, high ones weaker potency.

Assay type in all cases: functional
The subject of assay [1] is Staphylococcus aureus. Kind of assay: Antibacterial activity against methicillin-resistant Staphylococcus aureus. In short, it runs like this: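 Agar dilution MIC on Mueller–Hinton agar, run per the NCCLS procedure. Test organisms were clinical isolates collected from Seoul hospitals between 1997 and 1999 and stored at -70 °C until use.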
For assay [2], the system named is Micrococcus luteus. Kind of assay: Antibacterial activity against Micrococcus luteus ATCC 9341. A digest of the protocol:
(§1)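 MIC by agar dilution on Mueller–Hinton agar, following the NCCLS procedure.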

The next assay has as its system Klebsiella pneumoniae. Kind of assay: Antibacterial activity against Klebsiella pneumoniae ATCC 10031. A digest of the protocol:
as §1

The test system of assay [3] is Staphylococcus epidermidis. Kind of assay: Antibacterial activity against Staphylococcus epidermidis ATCC 12228. In short, it runs like this: as §1
Assay [4] has as its system Staphylococcus aureus. Kind of assay: Antibacterial activity against Staphylococcus aureus ATCC 6538P. A digest of the protocol: as §1
For assay [5], the system named is Micrococcus luteus. Kind of assay: Antibacterial activity against Micrococcus luteus ATCC 10240. A digest of the protocol: as §1
The test system of assay [6] is Staphylococcus aureus. Kind of assay: Antibacterial activity against Staphylococcus aureus ATCC 29213. A digest of the protocol:
as §1

Assay [7] concerns Staphylococcus aureus. Kind of assay: Antibacterial activity against Staphylococcus aureus. In short, it runs like this: as §1
Assay [8] deals with Staphylococcus aureus. Kind of assay: Antibacterial activity against Staphylococcus aureus ATCC 25923. A digest of the protocol:
as §1

The next assay deals with Bacillus cereus. Kind of assay: Antibacterial activity against Bacillus cereus ATCC 27348. A digest of the protocol:
as §1

Another assay concerns Bacillus subtilis. Kind of assay: Antibacterial activity against Bacillus subtilis ATCC 6633. A digest of the protocol:
as §1

Converted amounts (≈) assume the structure as drawn.

For the compound `CC1=COC2=CC(=O)C(=O)c3cccc1c32`, in the assay on Staphylococcus aureus [1], the MIC50 was above 32 µg/mL and the MIC90 was above 32 µg/mL.

As for `CC1=COC2=C(C)C(=O)C(=O)c3cccc1c32`, in the assay on Staphylococcus aureus [1], the MIC50 was found to be 8 µg/mL (≈ 35.4 µM) and the MIC90 turned out to be 8 µg/mL (≈ 35.4 µM).

For the compound `CCCCCCc1ccc2c3c1C(=O)C(=O)C(C)=C3OC=C2C`, in the assay on Staphylococcus aureus [1], the MIC50 came out at 8 µg/mL (≈ 25.8 µM) and the MIC90 was 16 µg/mL (≈ 51.5 µM).

Consider `CC1=COC2=C(C)C(=O)C(=O)c3c(C(C)C)ccc1c32`, for which, in the assay with Staphylococcus aureus [1], the MIC50 was determined as 4 µg/mL (≈ 14.9 µM) and the MIC90 was determined as 16 µg/mL (≈ 59.6 µM).

`CCCCc1ccc2c3c1C(=O)C(=O)C(C)=C3OC=C2C`: the MIC was found to be 0.25 µg/mL (≈ 0.885 µM) in the assay on Micrococcus luteus [2]; 2 µg/mL (≈ 7.08 µM) against Klebsiella pneumoniae; 0.25 µg/mL (≈ 0.885 µM) in assay [3]; 0.25 µg/mL (≈ 0.885 µM) in the assay with Staphylococcus aureus [4]; 0.25 µg/mL (≈ 0.885 µM) in the assay with Micrococcus luteus [5]; 0.25 µg/mL (≈ 0.885 µM) against Staphylococcus aureus [6]. Also, the minimum inhibitory concentration (MIC) with Staphylococcus aureus [7] (Smith) amounted to 0.25 µg/mL (≈ 0.885 µM); in the assay with Staphylococcus aureus [7] (TMS 33), 0.5 µg/mL (≈ 1.77 µM); against Staphylococcus aureus [7] (TMS 64), 0.25 µg/mL (≈ 0.885 µM); with Staphylococcus aureus [7] (TMS 417), 0.25 µg/mL (≈ 0.885 µM); in the assay with Staphylococcus aureus [8], 0.25 µg/mL (≈ 0.885 µM); with Bacillus cereus, 1 µg/mL (≈ 3.54 µM). Further, in the assay on Bacillus subtilis, inhibition of growth (MIC) required 0.5 µg/mL (≈ 1.77 µM). Further, the MIC50 in the assay on Staphylococcus aureus [1] came out at 0.5 µg/mL (≈ 1.77 µM). This compound also displayed an MIC90 against Staphylococcus aureus [1] of 0.5 µg/mL (≈ 1.77 µM).

For `CCC1=C2OC=C(C)c3ccc(C)c(c32)C(=O)C1=O`, in the assay on Staphylococcus aureus [1], the MIC50 turned out to be 16 µg/mL (≈ 62.9 µM) and the MIC90 was above 32 µg/mL.

In the assay with Staphylococcus aureus [1], `CC(=O)C1=C2OC=C(C)c3ccc(C)c(c32)C(=O)C1=O` registered an MIC50 of 16 µg/mL (≈ 59.6 µM) and an MIC90 of 32 µg/mL (≈ 119 µM).

In the assay with Staphylococcus aureus [1], `CC1=COC2=C(Br)C(=O)C(=O)c3c(C)ccc1c32` displayed an MIC50 of 8 µg/mL (≈ 26.2 µM) and an MIC90 of 16 µg/mL (≈ 52.4 µM).

On to `CC1=COC2=C(C)C(=O)C(=O)c3c(CCC(C)C)ccc1c32`, for which, in the assay with Staphylococcus aureus [1], the MIC50 is 8 µg/mL (≈ 27 µM) and the MIC90 worked out at 16 µg/mL (≈ 54 µM).

In the assay on Staphylococcus aureus [1], `COc1ccc2c3c1C(=O)C(=O)C(C)=C3OC=C2C` registered an MIC50 of 8 µg/mL (≈ 31.2 µM) and an MIC90 of 8 µg/mL (≈ 31.2 µM).

In the assay with Staphylococcus aureus [1], `COC(=O)c1ccc2c3c1C(=O)C(=O)C(C)=C3OC=C2C` gave an MIC50 of 16 µg/mL (≈ 56.3 µM) and an MIC90 of 16 µg/mL (≈ 56.3 µM).

In the assay with Staphylococcus aureus [1], `CC1=COC2=CC(=O)C(=O)c3c(C)ccc1c32` displayed an MIC50 of 8 µg/mL (≈ 35.4 µM) and an MIC90 of 16 µg/mL (≈ 70.7 µM).

In the assay with Staphylococcus aureus [1], `CCCCCc1ccc2c3c1C(=O)C(=O)C(C)=C3OC=C2C` displayed an MIC50 of 4 µg/mL (≈ 13.5 µM) and an MIC90 of 8 µg/mL (≈ 27 µM).

In the assay with Staphylococcus aureus [1], `CCCC1=C2OC=C(C)c3ccc(C)c(c32)C(=O)C1=O` gave an MIC50 of 4 µg/mL (≈ 14.9 µM) and an MIC90 of 8 µg/mL (≈ 29.8 µM).

On to `CCCc1ccc2c3c1C(=O)C(=O)C(C)=C3OC=C2C`, for which, in the assay with Staphylococcus aureus [1], the MIC50 came to 1 µg/mL (≈ 3.73 µM) and the MIC90 is 4 µg/mL (≈ 14.9 µM).

Consider `CC1=COC2=C(CBr)C(=O)C(=O)c3c(C)ccc1c32`, for which, in the assay on Staphylococcus aureus [1], the MIC50 is 16 µg/mL (≈ 50.1 µM) and the MIC90 came out at 16 µg/mL (≈ 50.1 µM).

`COC(=O)C1=C2OC=C(C)c3ccc(C)c(c32)C(=O)C1=O`: in the assay on Staphylococcus aureus [1], the MIC50 amounted to 16 µg/mL (≈ 56.3 µM) and the MIC90 is 32 µg/mL (≈ 113 µM).

Take `CCc1ccc2c3c1C(=O)C(=O)C(C)=C3OC=C2C`: in the assay on Staphylococcus aureus [1], the MIC50 was found to be 8 µg/mL (≈ 31.5 µM) and the MIC90 is 16 µg/mL (≈ 62.9 µM).

For `CC1=COC2=C(C)C(=O)C(=O)c3c(C)ccc1c32` [MANSONONE F], the minimal inhibitory concentration (MIC) against Micrococcus luteus [2] came to 1 µg/mL (≈ 4.16 µM); against Klebsiella pneumoniae it was 8 µg/mL (≈ 33.3 µM); in [3], 0.5 µg/mL (≈ 2.08 µM); with Staphylococcus aureus [4], 4 µg/mL (≈ 16.6 µM); in the assay with Micrococcus luteus [5] it was 1 µg/mL (≈ 4.16 µM); in the assay with Staphylococcus aureus [6], 4 µg/mL (≈ 16.6 µM). Further, the minimum inhibitory concentration (MIC) stood at 4 µg/mL (≈ 16.6 µM) against Staphylococcus aureus [7] (Smith); 8 µg/mL (≈ 33.3 µM) in the assay on Staphylococcus aureus [7] (TMS 33); 8 µg/mL (≈ 33.3 µM) in the assay on Staphylococcus aureus [7] (TMS 64); 4 µg/mL (≈ 16.6 µM) in the assay on Staphylococcus aureus [7] (TMS 417); 1 µg/mL (≈ 4.16 µM) in the assay on Staphylococcus aureus [8]; 4 µg/mL (≈ 16.6 µM) against Bacillus cereus. Also, the MIC against Bacillus subtilis stood at 2 µg/mL (≈ 8.32 µM). The MIC50 in the assay with Staphylococcus aureus [1] worked out at 2 µg/mL (≈ 8.32 µM). The compound also gave an MIC90 in the assay on Staphylococcus aureus [1] of 4 µg/mL (≈ 16.6 µM).

With `CN[C@H](CC(C)C)C(=O)N[C@H]1C(=O)N[C@@H](CC(N)=O)C(=O)N[C@H]2C(=O)N[C@H]3C(=O)N[C@H](C(=O)N[C@H](C(=O)O)c4cc(O)cc(O)c4-c4cc3ccc4O)[C@H](O)c3ccc(c(Cl)c3)Oc3cc2cc(c3O[C@@H]2O[C@H](CO)[C@@H](O)[C@H](O)[C@H]2O[C@H]2C[C@](C)(N)[C@H](O)[C@H](C)O2)Oc2ccc(cc2Cl)[C@H]1O` [VANCOMYCIN], the MIC is 8 µg/mL (≈ 5.52 µM) in the assay with Micrococcus luteus [2]; above 32 µg/mL against Klebsiella pneumoniae; 8 µg/mL (≈ 5.52 µM) in assay [3]; 4 µg/mL (≈ 2.76 µM) against Micrococcus luteus [5]; 8 µg/mL (≈ 5.52 µM) in the assay with Staphylococcus aureus [8]; 4 µg/mL (≈ 2.76 µM) against Bacillus cereus. This compound also gave a minimal inhibitory concentration (MIC) with Bacillus subtilis of 0.5 µg/mL (≈ 0.345 µM). In the assay on Staphylococcus aureus [1], this compound came in with an MIC50 of 2 µg/mL (≈ 1.38 µM). For the same compound, in the assay with Staphylococcus aureus [1], the MIC90 was determined as 2 µg/mL (≈ 1.38 µM).
